Reference: ChEMBL document CHEMBL1155142, “Promoter and transcription analysis of penicillin-binding protein genes in Streptococcus gordonii” (2007)
Converted amounts (≈) assume the structure as drawn. The source made the active and inactive calls. The rule behind the calls is not given here.

Legend:
Streptococcus gordonii [1] = assay: Effect on pbp2X gene expression in penicillin-resistant Streptococcus gordonii with penicillin binding protein PR1_2 evolved mutation assessed as relative luciferase units relative to control; format: functional, organism-based
Method in brief: (§1)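 pbp promoter–luc transcriptional fusions integrated into the chromosome of resistant strain PR1_2evolved. Cells grown at 37°C in BHI without aeration from a 1/100 overnight inoculum. Penicillin G at 1/2× or 1/8× MIC added at OD620 0.12. Samples taken into sodium citrate pH 5.5, with 1 mM D-luciferin solution in glycylglycine/MgSO4 buffer added. Light read 10 s at 22°C; RLU normalised to OD620, expressed as % of untreated; means of six experiments.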

Streptococcus gordonii [2] = assay: Antibacterial activity against penicillin-resistant Streptococcus gordonii with penicillin binding protein PR1_2 evolved mutation; format: functional
Streptococcus gordonii [3] = assay: Antibacterial activity against wild type penicillin-susceptible Streptococcus gordonii at 4 times MIC; format: functional, organism-based
Method in brief: (§2)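 S. gordonii was grown at 37°C in BHI broth without aeration from a 1/100 inoculum of an overnight culture. Penicillin G was added once OD620 reached 0.12, and growth was followed by OD620 against an untreated culture.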

Streptococcus gordonii [4] = assay: Increase in pbp1B gene expression in penicillin-resistant Streptococcus gordonii with penicillin binding protein PR1_2 evolved mutation assessed as relative luciferase units relative to control; format: functional; method in brief: as §1
Streptococcus gordonii [5] = assay: Effect on pbp2B gene expression in penicillin-resistant Streptococcus gordonii with penicillin binding protein PR1_2 evolved mutation assessed as relative luciferase units relative to control; format: functional, organism-based; method in brief: as §1
Streptococcus gordonii [6] = assay: Increase in pbp2A gene expression in penicillin-resistant Streptococcus gordonii with penicillin binding protein PR1_2 evolved mutation assessed as relative luciferase units relative to control; format: functional; method in brief: as §1
Streptococcus gordonii [7] = assay: Increase in pbp1A gene expression in penicillin-resistant Streptococcus gordonii with penicillin binding protein PR1_2 evolved mutation assessed as relative luciferase units relative to control; format: functional; method in brief: as §1
Streptococcus gordonii [8] = assay: Increase in pbp2A gene expression in penicillin-resistant Streptococcus gordonii with penicillin binding protein PR1_2 evolved mutation at 1/2 times MIC assessed as relative luciferase units relative to control; format: functional, organism-based; method in brief: as §1
Streptococcus gordonii [9] = assay: Increase in pbp2B gene expression in penicillin-resistant Streptococcus gordonii with penicillin binding protein PR1_2 evolved mutation assessed as relative luciferase units relative to control; format: functional; method in brief: as §1
Streptococcus gordonii [10] = assay: Increase in pbp1A gene expression in penicillin-resistant Streptococcus gordonii with penicillin binding protein PR1_2 evolved mutation at 1/2 times MIC assessed as relative luciferase units relative to control; format: functional, organism-based; method in brief: as §1
Streptococcus gordonii [11] = assay: Increase in pbp1A gene expression in penicillin-resistant Streptococcus gordonii with penicillin binding protein PR1_2 evolved mutation at 1/8 times MIC assessed as relative luciferase units relative to control; format: functional, organism-based; method in brief: as §1
Streptococcus gordonii [12] = assay: Antibacterial activity against wild type penicillin-susceptible Streptococcus gordonii at 2 times MIC; format: functional, organism-based; method in brief: as §2
Streptococcus gordonii [13] = assay: Antibacterial activity against Streptococcus gordonii with non penicillin binding protein mutation; format: functional
Streptococcus gordonii [14] = assay: Increase in pbp2X gene expression in penicillin-resistant Streptococcus gordonii with penicillin binding protein PR1_2 evolved mutation assessed as relative luciferase units relative to control; format: functional; method in brief: as §1
Streptococcus gordonii [15] = assay: Antibacterial activity against Streptococcus gordonii with penicillin binding protein mutation; format: functional
Streptococcus gordonii [16] = assay: Induction of pbp2A gene expression in wild type penicillin-susceptible Streptococcus gordonii assessed as relative luciferase units relative to control; format: functional, organism-based
Method in brief: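 The pbp2A promoter was fused to promoterless luc on the chromosome (integrative pJDC9) in S. gordonii grown in BHI at 37°C, and penicillin G was added at OD620 0.12. Samples of 100 µl went into sodium citrate pH 5.5, then 50 µl of 1 mM D-luciferin in glycylglycine/MgSO4 buffer was added. Light was read for 10 s after a 2 s delay at 22°C, normalized to OD620, and expressed as % of the untreated culture.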

CC1(C)S[C@@H]2[C@H](NC(=O)Cc3ccccc3)C(=O)N2[C@H]1C(=O)O [PENICILLIN G]
Activity (Streptococcus gordonii [1]): Active | MIC (Streptococcus gordonii [2]): 2 µg/mL (≈ 5.98 µM) | Activity (Streptococcus gordonii [3]): Active | Activity (Streptococcus gordonii [4]): 0.7 | Activity (Streptococcus gordonii [5]): inactive | Activity (Streptococcus gordonii [6]): 1.59 | Activity (Streptococcus gordonii [7]): 1.55 | Activity (Streptococcus gordonii [8]): Active | Activity (Streptococcus gordonii [9]): 1.39 | Activity (Streptococcus gordonii [10]): Active | Activity (Streptococcus gordonii [11]): Active | Activity (Streptococcus gordonii [12]): Active | MIC (Streptococcus gordonii [13]): 0.008 µg/mL (≈ 0.0239 µM) | Activity (Streptococcus gordonii [14]): 2.1 | MIC (Streptococcus gordonii [15]): 0.5 µg/mL (≈ 1.5 µM) | Activity (Streptococcus gordonii [16]): Active
